The source of these data is ChEMBL document CHEMBL1150329, “The discovery of fused pyrrole carboxylic acids as novel, potent D-amino acid oxidase (DAO) inhibitors” (Bioorg Med Chem Lett, 2008).

Assay [1] deals with D-amino-acid oxidase (Homo sapiens, UniProt P14920). Briefly: Inhibition of human DAO.
Assay [2] can be described thus: Inhibition of CYP3C9. In kind it is ADME.
In assay [3] the target is Cytochrome P450 2D6 (Homo sapiens, UniProt P10635). Kind of assay: Inhibition of CYP2D6. In kind it is ADME.
Chain of Cytochrome P450 2D6 (P10635 whole entry): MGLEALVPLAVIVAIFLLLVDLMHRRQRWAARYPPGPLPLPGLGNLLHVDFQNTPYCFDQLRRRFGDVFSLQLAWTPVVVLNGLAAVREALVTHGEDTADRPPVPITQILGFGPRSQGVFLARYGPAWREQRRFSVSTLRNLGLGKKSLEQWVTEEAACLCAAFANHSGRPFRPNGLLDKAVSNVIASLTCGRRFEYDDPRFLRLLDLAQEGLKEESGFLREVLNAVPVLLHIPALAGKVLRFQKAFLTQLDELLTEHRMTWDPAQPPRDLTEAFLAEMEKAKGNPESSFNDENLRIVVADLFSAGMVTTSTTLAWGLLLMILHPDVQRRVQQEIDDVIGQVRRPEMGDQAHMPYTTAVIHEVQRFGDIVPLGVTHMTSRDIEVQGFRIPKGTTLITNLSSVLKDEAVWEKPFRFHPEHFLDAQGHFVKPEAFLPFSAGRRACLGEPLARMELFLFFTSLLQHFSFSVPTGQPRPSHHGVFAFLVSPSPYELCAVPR
Assay [4] has as its target Cytochrome P450 3A4 (Homo sapiens, UniProt P08684). Briefly: Inhibition of CYP3A4. The assay is classed as ADME.
For assay [5], the target named is T1, D-aspartate oxidase (Homo sapiens, UniProt Q99489).
T1 sequence (Q99489 whole entry): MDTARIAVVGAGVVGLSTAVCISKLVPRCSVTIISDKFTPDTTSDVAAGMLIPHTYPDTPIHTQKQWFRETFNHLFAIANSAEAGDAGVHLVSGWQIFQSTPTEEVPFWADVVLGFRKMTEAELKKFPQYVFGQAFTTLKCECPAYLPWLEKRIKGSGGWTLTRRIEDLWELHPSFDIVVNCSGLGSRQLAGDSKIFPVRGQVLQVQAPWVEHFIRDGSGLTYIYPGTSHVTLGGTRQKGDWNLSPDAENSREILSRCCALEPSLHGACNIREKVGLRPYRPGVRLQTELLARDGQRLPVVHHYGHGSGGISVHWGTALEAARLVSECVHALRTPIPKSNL
Kind of assay: Inhibition of human DDO.

For assay [6], the system named is Rattus norvegicus. Kind of assay: Ex vivo inhibition of DAO in ip dosed rat kidney. The assay is classed as functional, organism-based. Put shortly: (§1)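 Rats were given 25, 75 or 150 mg/kg ip. DAO enzyme activity was measured ex vivo in kidney and cerebellum at 1, 2 and 4 h after dosing and compared with vehicle-dosed rats. Time and treatment effects were tested by two-way ANOVA, with Bonferroni post tests for individual dose-versus-vehicle comparisons.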

Assay [7] concerns Rattus norvegicus. Kind of assay: Ex vivo inhibition of DAO in rat cerebellum at 25 mg/kg, ip after 1 hr. Set-up: dose 25 mg/kg. The assay is classed as functional, organism-based. Put shortly: as §1
Assay [8] has as its system Rattus norvegicus. Kind of assay: Ex vivo inhibition of DAO in ip dosed rat cerebellum. In kind it is functional, organism-based. Put shortly: as §1

The source made the active and inactive calls. No cut-off for these calls is given here. A value given as a limit tells only on which side of the number the result lay.

Chain of D-amino-acid oxidase (P14920 whole entry): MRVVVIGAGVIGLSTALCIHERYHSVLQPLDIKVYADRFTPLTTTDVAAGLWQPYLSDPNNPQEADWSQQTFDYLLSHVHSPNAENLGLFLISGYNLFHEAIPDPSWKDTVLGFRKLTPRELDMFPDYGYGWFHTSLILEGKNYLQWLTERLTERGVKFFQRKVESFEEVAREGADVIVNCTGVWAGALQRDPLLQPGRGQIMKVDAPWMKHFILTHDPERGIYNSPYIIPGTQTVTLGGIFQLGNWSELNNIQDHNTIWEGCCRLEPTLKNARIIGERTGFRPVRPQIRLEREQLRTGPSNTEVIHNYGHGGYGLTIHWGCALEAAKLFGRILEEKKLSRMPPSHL
Chain of Cytochrome P450 3A4 (P08684 whole entry): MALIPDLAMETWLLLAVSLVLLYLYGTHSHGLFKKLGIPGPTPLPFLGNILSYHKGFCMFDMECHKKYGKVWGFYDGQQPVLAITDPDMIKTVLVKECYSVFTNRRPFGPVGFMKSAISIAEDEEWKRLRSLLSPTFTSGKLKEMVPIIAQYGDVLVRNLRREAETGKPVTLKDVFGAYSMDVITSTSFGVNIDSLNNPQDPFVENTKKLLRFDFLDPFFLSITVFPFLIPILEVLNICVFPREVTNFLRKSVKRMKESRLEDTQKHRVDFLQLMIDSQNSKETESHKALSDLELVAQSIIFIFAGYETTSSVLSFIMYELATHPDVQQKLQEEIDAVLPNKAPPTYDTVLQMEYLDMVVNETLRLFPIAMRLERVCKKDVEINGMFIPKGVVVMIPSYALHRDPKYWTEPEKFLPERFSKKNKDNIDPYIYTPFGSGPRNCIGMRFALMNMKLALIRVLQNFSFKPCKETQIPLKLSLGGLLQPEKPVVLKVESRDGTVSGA

Regarding `O=C(O)c1cc2occ(-c3cccc(Cl)c3)c2[nH]1`, in assay [1], the IC50 (as a rule, the point on the concentration scale where inhibition reaches its midpoint) is above 5 µM.

In assay [1], `O=C(O)c1cc2ncsc2[nH]1` showed an IC50 of 4.2 µM.

With `O=C(O)c1cc2scnc2[nH]1`, the IC50 in assay [1] is 0.516 µM.

With `N#Cc1csc2cc(C(=O)O)[nH]c12`, 1.15 µM corresponded to half-maximal inhibition in assay [1] (IC50).

On to `O=C(O)c1cc2sccc2[nH]1`, for which the IC50 in assay [2] was above 10 µM; in assay [3], above 10 µM; in assay [4], above 10 µM; in assay [1], 0.245 µM.

As to `O=C(O)c1cc2oc(-c3ccc(Cl)cc3)cc2[nH]1`, the IC50 in assay [1] was above 5 µM.

As for `Oc1noc2cc(Cl)ccc12`, the IC50 in assay [5] was above 5 µM.

With `O=C(O)c1cc2occ(Cl)c2[nH]1`, in assay [1], the IC50 came to 1.43 µM.

Turning to `O=C(O)c1cc2oc(Cl)cc2[nH]1`, the IC50 in assay [1] is above 5 µM.

On to `O=C(O)c1cc2oc(-c3ccccc3)cc2[nH]1`, for which, in assay [1], the IC50 is above 5 µM.

As for `Cc1oc2cc(C(=O)O)[nH]c2c1C`, the concentration for half-maximal inhibition (IC50) in assay [1] was above 5 µM.

As for `O=C(O)c1cc2ocnc2[nH]1`, in assay [1], the IC50 was above 5 µM.

In assay [1], `O=C(O)c1cc2oc(-c3cccc(Cl)c3)cc2[nH]1` had an IC50 above 5 µM.

As to `O=C(O)c1cc2ccccc2[nH]1` [INDOLE-2-CARBOXYLIC ACID], the IC50 in assay [5] was above 5 µM; in assay [1], 0.745 µM.

For the compound `O=C(O)c1cc2occ(-c3ccc(Cl)cc3)c2[nH]1`, the IC50 in assay [1] was above 5 µM.

As for `O=C(O)c1cc(Cl)c(Cl)o1`, the values for the half-inhibitory concentration (IC50) in assay [5] and in assay [1] were above 5 µM and 0.343 µM, respectively.

As to `O=C(O)c1cc2occc2[nH]1`, the IC50 in assay [2] is above 10 µM; in assay [3] it was above 10 µM; in assay [4], above 10 µM; in assay [5], above 5 µM. Also, the result in assay [6] and in assay [8] was Active. Besides, the outcome in assay [7] was inactive.

`O=C(O)c1cc2occ(CO)c2[nH]1` yielded an IC50 in assay [1] above 5 µM.

In assay [1], `O=C(O)c1cc2occ(-c3cccnc3)c2[nH]1` had a half-maximal inhibitory concentration (IC50) above 5 µM.

For the compound `O=C(O)c1ccc[nH]1`, in assay [1], the IC50 was above 5 µM.

As to `O=C(O)c1cc2sc(Cl)cc2[nH]1`, in assay [1], the half-inhibitory concentration (IC50) is above 5 µM.

Take `O=C(O)c1cc2ccsc2[nH]1`: the half-maximal inhibitory concentration (IC50) in assay [1] came out at 0.269 µM. This counts as sub-micromolar.

As to `O=C(O)c1cc2oc(-c3ccc(Cl)cc3Cl)cc2[nH]1`, the half-maximal inhibitory concentration (IC50) in assay [1] is above 5 µM.

The compound `O=C(O)c1cc2[nH]ncc2[nH]1` showed a concentration for half-maximal inhibition (IC50) in assay [1] above 5 µM.
